ChEMBL document CHEMBL2434877, “Synthesis and SAR study of novel 3,3-diphenyl-1,3-dihydroindol-2-one derivatives as potent eIF2·GTP·Met-tRNAiMet ternary complex inhibitors” (Eur J Med Chem, 2013)
The source made the active and inactive calls. The rule behind the calls is not given here.

Experiments:
[1] = test system: MCF7; experiment: Antitumor activity against human MCF7 cells xenografted in mouse assessed as regression in tumor size at 140 mg/kg, sc bid for 3 weeks relative to control; type: functional; conditions: route subcutaneous
[2] = species: Mus musculus; experiment: Inhibition of eIF2-GTP-Met-tRNAi (Met) in mouse KLN205 cells assessed as increase in ATF-4 expression at 40 uM by dual luciferase reporter gene assay relative to control; type: cell-based
Procedure, shortened: (§1)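 KLN-205 cells carry firefly luciferase fused to the ATF-4 5′UTR and renilla luciferase behind a uORF-free 5′UTR. Cells treated overnight with compound at 10, 20, 40 or 80 µM, then read with a glow-type dual luciferase kit. Firefly/renilla ratio corrected for the same ratio in DMSO wells on the same plate.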

[3] = species: Mus musculus; experiment: Inhibition of eIF2-GTP-Met-tRNAi (Met) in mouse KLN205 cells assessed as increase in CHOP mRNA expression by qRT-PCR analysis relative to DMSO-treated control; type: cell-based
Procedure, shortened: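 CHOP mRNA measured by PCR in KLN-205 cells, triplicate in at least two independent runs. Transcript quantities normalized to 18S rRNA and expressed as fold over DMSO control.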

[4] = Antiproliferative activity against human CRL2813 cells after 5 days by SRB assay; type: functional, cell-based; conditions: CRL2813, 120 h
Procedure, shortened: (§2)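 Adherent cells plated, allowed to settle overnight, then exposed 5 days to 0.54–20 µM compound. Fixed in cold 10% TCA (4 °C, 1 h), stained with 0.4% SRB in 1% acetic acid for 1 h, dye solubilized in 10 mM Tris pH 10, A490 read. Time-zero plates used for %T/C. IC50 is the 50% growth-inhibition concentration, mean of 2 experiments each in triplicate.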

[5] = Antiproliferative activity against human CRL2351 cells after 5 days by SRB assay; type: functional, cell-based; conditions: 120 h; procedure, shortened: as §2
[6] = Antiproliferative activity against mouse KLN205 cells after 5 days by SRB assay; type: functional, cell-based; conditions: 120 h; procedure, shortened: as §2
[7] = species: Mus musculus; experiment: Inhibition of eIF2-GTP-Met-tRNAi (Met) in mouse KLN205 cells assessed as increase in ATF-4 expression at 80 uM by dual luciferase reporter gene assay relative to control; type: cell-based; procedure, shortened: as §1
[8] = species: Mus musculus; experiment: Inhibition of eIF2-GTP-Met-tRNAi (Met) in mouse KLN205 cells assessed as increase in ATF-4 expression at 10 to 80 uM by dual luciferase reporter gene assay; type: cell-based; procedure, shortened: as §1

| SMILES | Activity [1] | fold change (FC) [2] | fold change (FC) [3] | IC50 [4] | IC50 [5] | IC50 [6] | fold change (FC) [7] | ATF-4 reporter expression relative to DMSO control [8] |
| --- | --- | --- | --- | --- | --- | --- | --- | --- |
| CC(C)(C)c1ccc(O)c(C2(c3ccccc3)C(=O)Nc3ccccc32)c1 (configuration not stated) | 30% | 3.7 | 3.77 | 4.8 µM | 3.4 µM | 14.4 µM |  |  |
| CC(C)(C)c1ccc(O)c(C2(c3ccccc3)C(=O)Nc3ccc(-c4ccc(N5CCOCC5)nc4)cc32)c1 (configuration not stated) |  |  | 20.8 | 2.5 µM | 1.8 µM | 13.3 µM | 15.6 |  |
| CC(C)(C)c1ccc(O)c(C2(c3ccc(O)cc3)C(=O)Nc3ccccc32)c1 (configuration not stated) |  |  |  | 4 µM | 2 µM | 17.3 µM |  |  |
| CC(C)(C)c1ccc(O)c(C2(c3ccc(O)cc3)C(=O)Nc3c2ccc(F)c3F)c1 (configuration not stated) |  | 2.9 | 3.09 | 10.7 µM | > 20 µM | 15.3 µM |  |  |
| COc1ccc(C2(c3cc(C(C)(C)C)ccc3OCCN3CCOCC3)C(=O)Nc3ccccc32)cc1 (racemic) |  | 6.3 | 7.1 | 2.4 µM | 2.65 µM | 4.3 µM |  |  |
| CN(C)c1ccc(C2(c3cc(C(C)(C)C)ccc3OCCN3CCOCC3)C(=O)Nc3ccccc32)cc1 (racemic) |  | 7.15 | 4.15 | 7.5 µM | 4.7 µM | 2.2 µM |  |  |
| COc1ccc(C2(c3cc(C(C)(C)C)ccc3OCCN3CCOCC3)C(=O)Nc3ccccc32)cc1OC (racemic) |  |  |  | > 20 µM | > 20 µM | > 20 µM |  |  |
| COc1ccc(C2(c3cc(C(C)(C)C)ccc3OCCN3CCOCC3)C(=O)Nc3ccccc32)cc1F (racemic) |  |  |  | 2.7 µM | 2.5 µM | 3.4 µM |  |  |
| COc1ccc(C2(c3cc(C(C)(C)C)ccc3OCCN3CCOCC3)C(=O)Nc3ccc(OC)cc32)cc1 (racemic) |  |  |  | 2.9 µM | 4.5 µM | 2.75 µM |  |  |
| COC(=O)c1cccc2c1NC(=O)C2(c1ccc(OC)cc1)c1cc(C(C)(C)C)ccc1OCCN1CCOCC1 (racemic) |  |  |  | 14.6 µM | 16.3 µM | 17 µM |  | inactive |
| COc1ccc(C2(c3cc(C(C)(C)C)ccc3OCCN3CCOCC3)C(=O)Nc3ccc(I)cc32)cc1 (racemic) |  |  |  | 2.6 µM | 6.1 µM | 12 µM |  |  |
| COc1ccc(C2(c3cc(C(C)(C)C)ccc3OCCN3CCOCC3)C(=O)Nc3ccc(OC(F)(F)F)cc32)cc1 (racemic) |  | 5.11 | 3.49 | 1.9 µM | 2.9 µM | 9.3 µM |  |  |
| CN(C)c1ccc(C2(c3cc(C(C)(C)C)ccc3OCCN3CCOCC3)C(=O)Nc3c2ccc(F)c3F)cc1 (racemic) |  |  |  | 11 µM | 4 µM | 15.7 µM |  |  |
| C#CCOc1ccc(C(C)(C)C)cc1C1(c2ccccc2)C(=O)Nc2ccccc21 (racemic) |  |  |  | > 20 µM | 17.5 µM | > 20 µM |  |  |
| CC(C)(C)c1ccc(OCC(=O)O)c(C2(c3ccccc3)C(=O)Nc3ccccc32)c1 (racemic) |  |  |  | > 20 µM | > 20 µM | > 20 µM |  | inactive |
| COc1ccc(C2(c3cc(C(C)(C)C)ccc3O)C(=O)Nc3ccccc32)cc1 (racemic) |  | 5.6 | 4.09 | 2.75 µM | 2.65 µM | 15.7 µM |  |  |
| CN(C)c1ccc(C2(c3cc(C(C)(C)C)ccc3O)C(=O)Nc3ccccc32)cc1 (racemic) |  |  |  | 11 µM | 2.3 µM | 10.9 µM |  |  |
| CC(C)(C)c1ccc(O)c(C2(c3ccc(CN4CCOCC4)cc3)C(=O)Nc3ccccc32)c1 (racemic) |  |  | 4.68 | 7.8 µM | 7.3 µM | 17.3 µM | 12.4 |  |
| Cc1cc(C2(c3cc(C(C)(C)C)ccc3O)C(=O)Nc3ccccc32)ccc1Cl (racemic) |  |  |  | 2.9 µM | 2.9 µM | 4.3 µM |  |  |
| CC(C)(C)c1ccc(O)c(C2(c3cccnc3)C(=O)Nc3ccccc32)c1 (racemic) |  |  |  | 11.5 µM | 6.4 µM | > 20 µM |  |  |
| CC(C)(C)c1ccc(O)c(C2(c3ccccc3)C(=O)Nc3ccc(I)cc32)c1 (racemic) |  | 7.2 | 4.36 | 2.8 µM | 3.5 µM | 14.9 µM |  |  |
| CC(C)(C)c1ccc(O)c(C2(c3ccccc3)C(=O)Nc3ccc(OC(F)(F)F)cc32)c1 (racemic) |  |  |  | 1 µM | 2.5 µM | 8 µM |  |  |
| CC(C)(C)c1ccc(O)c(C2(c3ccccc3)C(=O)Nc3ccc4ncsc4c32)c1 (racemic) |  |  |  | 0.95 µM | 2.2 µM | 8 µM |  | inactive |
| COc1ccc(C2(c3cc(C(C)(C)C)ccc3O)C(=O)Nc3c2ccc(F)c3F)cc1 (racemic) |  |  |  | 3 µM | 0.95 µM | 12.3 µM |  | inactive |
| COc1ccc(C2(c3cc(C(C)(C)C)ccc3O)C(=O)Nc3ccc(OC)cc32)cc1 (racemic) |  |  |  | 11.1 µM | 2.9 µM | 14.3 µM |  | inactive |
| COC(=O)c1cccc2c1NC(=O)C2(c1ccc(OC)cc1)c1cc(C(C)(C)C)ccc1O (racemic) |  |  |  | 12.2 µM | 3.4 µM | > 20 µM |  |  |
| CC(C)(C)c1ccc(OCCN2CCOCC2)c(C2(c3ccccc3)C(=O)Nc3ccccc32)c1 (racemic) |  |  |  | 2.4 µM | 3.35 µM | 6.8 µM |  |  |
| CN(C)CCOc1ccc(C(C)(C)C)cc1C1(c2ccccc2)C(=O)Nc2ccccc21 (racemic) |  |  |  | 2.4 µM | 1.4 µM | 1.2 µM |  |  |
| CC(C)(C)c1ccc(OCCN2CCNCC2)c(C2(c3ccccc3)C(=O)Nc3ccccc32)c1 (racemic) |  |  |  | 12.8 µM | 0.9 µM | 1.2 µM |  | inactive |
